Screening results: PubChem BioAssay, several laboratories
MrgX1 PAM: human MrgX1 positive allosteric modulation, primary screen | MrgX1-HEK293, Fluo-4 calcium flux, FDSS; active compounds read high | B-score at 10 µM | actives 0.63% (n = 310,000) | AID 588675;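 active means plate-corrected calcium response at least 3 library SD above typical, normal starting fluorescence, not activating the receptor alone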;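 further: compound read alongside a low EC10 to EC30 dose of BAM8-22 agonist; peak minus trough fluorescence over baseline measured at the second addition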
MrgX1 agonist: activates human MrgX1 receptor signaling | Q96LB2 | actives 0.44% (n = 310,000) | B-score at 10 µM | AID 588627 | MrgX1-HEK293 cells, Fluo-4 calcium fluorescence, agonist mode; active compounds read high;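 active means calcium response B-score plate-corrected fluorescence ratio at least 3 library SD, with starting fluorescence B-score inside 5 SD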
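Material: HEK293 cells stably expressing human MrgX1 receptor | Quantity: 15,000 cells per well | Times: Cells plated overnight, dye loaded 0.5 h 37 °C, 0.5 h room temperature | Measured by: Kinetic Fluo-4 NW fluorescence of intracellular calcium | Control set: Positive and negative controls per plate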
MrgX1 antag: blocks BAM8-22 activation of human MrgX1 receptor; B-score at 10 µM; MRGX1-HEK293 calcium flux, Fluo-4, BAM8-22 antagonism; active compounds read low; Q96LB2; actives 1.3% (n = 310,000);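 active means calcium-response B-score plate-corrected more than 3 library SD below zero, starting fluorescence within 5 deviations, no agonist response on first addition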;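 further: peak minus trough fluorescence over baseline after final BAM8-22 challenge near maximal dose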
RGS4 pot: potentiators or activators of RGS4; HEK293 M3R/inducible RGS4, carbachol calcium flux Fluo4; active compounds read low; B-score at 10 µM; actives 0.92% (n = 310,000); AID 463111;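 active means B-score of the integrated calcium signal more than 4 SD below the library mean, with starting fluorescence not abnormally high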;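 further: negative B-score means reduced calcium response which marks RGS4 activation or potentiation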
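Reagent: ECmax carbachol challenge; Test system: M3R-expressing HEK293 line, RGS4 induced by doxycycline; Schedule: overnight RGS4 induction, 30 min dye load 37 °C, 20 min compound RT; Detection: calcium dye Fluo4 fluorescence; Read-out: Agonist-evoked peak-minus-minimum fluorescence over baseline, integrated ratio, B score.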
PHOSPHO1 inh: blocks human PHOSPHO1 phosphatase activity; Q8TCT1; recombinant PHOSPHO1, absorbance phosphatase assay; inhibition, % at 13.3 µM; actives 1.1% (n = 290,000); in the data active means inhibition above about 60%
Target sequence (Q8TCT1 whole entry, looked up): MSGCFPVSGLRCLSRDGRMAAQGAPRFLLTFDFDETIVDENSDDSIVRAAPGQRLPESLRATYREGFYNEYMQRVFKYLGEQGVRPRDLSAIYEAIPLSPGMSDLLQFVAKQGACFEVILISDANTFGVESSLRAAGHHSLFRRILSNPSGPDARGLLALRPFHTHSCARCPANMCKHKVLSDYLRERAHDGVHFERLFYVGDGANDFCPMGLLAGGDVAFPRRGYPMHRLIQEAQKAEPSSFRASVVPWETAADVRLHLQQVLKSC
RGS4 block: inhibitors of human RGS4; HEK293 M3R/RGS4 inducible, Fluo-4 calcium flux; active compounds read high; triggered by carbachol at its EC20; AID 463165; B-score at 10 µM; actives 0.45% (n = 310,000);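 active means B-score, a plate-corrected calcium signal, over three deviations above library mean, with baseline fluorescence within five deviations of library mean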;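 further: RGS4 expression induced by doxycycline in cells with stable M3 receptor; B-score is computed from the integrated fluorescence ratio over baseline after carbachol; higher B-score means a larger calcium signal and so more RGS4 inhibition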
Target sequence (P49798 whole entry, looked up): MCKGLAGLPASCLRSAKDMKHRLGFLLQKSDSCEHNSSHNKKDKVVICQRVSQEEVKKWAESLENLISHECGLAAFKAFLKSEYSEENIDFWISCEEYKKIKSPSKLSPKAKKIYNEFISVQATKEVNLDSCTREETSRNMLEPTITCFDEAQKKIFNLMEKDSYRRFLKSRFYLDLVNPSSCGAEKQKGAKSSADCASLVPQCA
MrgX1 antag conf: reconfirmed antagonist of human MrgX1 receptor signaling; actives 19% (n = 2,300); shares compounds with MrgX1 antag; remaining BAM8-22 calcium response % of control (active compounds read low), % at 10 µM; MrgX1-HEK293, BAM8-22 calcium flux, Fluo-4; active compounds read low;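 active means remaining agonist calcium response no higher than 100% minus 3 SD of agonist-only control wells, with starting fluorescence near control levels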;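 further: agonist BAM8-22 given at a near maximal EC90 to ECmax level; peak minus minimum fluorescence divided by baseline after agonist addition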
HEK293 Ca flux: activity in parental HEK293 cells lacking MrgX1; actives 2% (n = 4,000); fluorescence ratio F(max-min)/F0 at 10 µM; Fluo-4 calcium fluorescence, FDSS; shares compounds with MrgX1 antag; AID 624111;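 active means duplicate-averaged calcium fluorescence ratio at least three times the standard deviation of buffer wells, a nonspecific response in parental cells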
HEK293 Ca counter: activity in parental HEK293 cells without MrgX1. shares compounds with MrgX1 antag. parental HEK293 calcium flux, Fluo-4 fluorescence ratio; active compounds read high. fluorescence ratio F(max-min)/F0 at 10 µM. actives 0.4% (n = 4,000);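 active means calcium fluorescence ratio, averaged over duplicates, at least 3 SD of the buffer-well ratio, meaning a nonspecific response in receptor-free cells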;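 further: untransfected parental HEK293 lacking MrgX1 used as counterscreen for MrgX1 allosteric activators; fluorescence change taken during the second addition on a kinetic imager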
HEK293 Ca cntr2: counter-screen for MrgX1 activators: effect in parental HEK293 cells | shares compounds with MrgX1 antag | Fluo-4 calcium fluorescence (FDSS); active compounds read high | fluorescence ratio F(max-min)/F0 at 10 µM | actives 8.7% (n = 4,000) | AID 624115;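 active means calcium fluorescence ratio at least three times the spread of buffer wells, meaning a non-specific response in parental cells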
Numbers without * were called inactive; i = inactive; / = not tested or not shown. Rows were chosen to be rich in hits. Some 4.5% of all compounds tested hit in one or more screens of this group.

SMILES | MrgX1 PAM | MrgX1 agonist | MrgX1 antag | RGS4 pot | PHOSPHO1 inh | RGS4 block | MrgX1 antag conf | HEK293 Ca flux | HEK293 Ca counter | HEK293 Ca cntr2
CCN(CC)S(=O)(=O)c1cccc(-c2nnc(SCC(N)=O)n2C)c1 | i | i | -6.71* | i | -2.7 | i | 84.5%* | i | i | i
COc1ccc(OC)c(C(C)NC(=O)Nc2cccc(C(C)=O)c2)c1 (stereo not drawn) | i | i | -10.2* | i | 35.4 | i | i | i | i | i
O=C(Nc1cccnc1)c1ccc(COc2ccccc2Br)cc1 | i | i | -7.38* | i | 28.6 | i | i | i | i | i
Cc1ccc(NC(=O)Nc2cccnc2)cc1Cl | i | i | -4.74* | i | 24.8 | i | 80.1%* | i | i | i
COc1ccccc1NC(=O)CSc1nc(N)cc(N)n1 | i | i | -5.54* | i | -13.5 | i | i | i | i | i
CCN(C(=O)Cn1nc(C)c([N+](=O)[O-])c1C)C1CCS(=O)(=O)C1 (stereo not drawn) | i | i | i | i | / | i | / | / | / | /
CC(=O)Nc1ccc(Sc2ncccc2C(=O)Nc2ccc(OC(F)(F)F)cc2)cn1 | i | i | -10* | i | 32.6 | i | i | i | i | i
CN(C)S(=O)(=O)n1cc(/C=C(\NC(=O)c2ccccc2Cl)C(=O)NCCCN2CCOCC2)c2ccccc21 | i | i | i | i | 42.6 | i | / | / | / | /
COc1ccccc1N1CCN(C(=O)CN(c2ccc(C)c(C)c2)S(C)(=O)=O)CC1 | i | i | -4.75* | i | 3.2 | i | i | i | i | i
Cc1ccc(O)c(C(=O)c2cc(C#N)c(=O)n(CC3CCCO3)c2)c1 (stereo not drawn) | i | i | i | i | 19.9 | i | / | / | / | /
COc1cccc(C(=O)COc2ccc3c(C)cc(=O)oc3c2)c1 | i | i | -5.1* | i | 23.3 | i | 83.4%* | i | i | i
O=C1NN(c2ccc(Br)cc2)C(=O)/C1=C\c1ccc(O)cc1O | i | i | i | i | 19.3 | i | / | / | / | /
N=C1/C(=C\c2ccc(OC(=O)c3ccco3)cc2)C(=O)N=C2SC(N3CCCCC3)=NN12 | i | i | i | i | 4.7 | i | / | / | / | /
Cc1noc(C)c1C(=O)Nc1nc2ccc(S(C)(=O)=O)cc2s1 | i | i | -7.5* | i | 51.4 | i | i | i | i | i
CC/C(=N\NC(=O)c1ccncc1)C12CC3CC(CC(C3)C1)C2 | i | i | i | i | 10.7 | i | / | / | / | /
Cc1nn(C)c(C(=O)N/N=C/c2cccc(Oc3ccccc3)c2)c1Br | i | i | i | i | 23.3 | i | / | / | / | /
Cc1ccc(Cn2nnc(C(=O)Nc3cc(C)ccc3C)c2N)cc1 | i | i | -4.62* | i | 33.5 | i | i | i | i | i
Oc1c(Br)cc(Br)cc1C=NCc1ccc(F)cc1 | i | i | -5.18* | i | 12.5 | i | i | i | i | i
CC(=O)c1cccc(NC(=O)Oc2ccccc2)c1 | i | i | -7.77* | i | 16.2 | i | i | i | i | i
CC(=O)c1cccc(NC(=O)c2ccc(-c3ccccc3[N+](=O)[O-])o2)c1 | i | i | i | i | 6.5 | i | / | / | / | /
